The values that follow come from ChEMBL document CHEMBL4196020, “Original antileishmanial hits: Variations around amidoximes” (Eur J Med Chem, 2018).

A word on the pIC50: it is −log10 of the IC50, conventionally taken in molar units. A high value points to a low IC50. A word on the CC50: it is the concentration at which the toxic effect on the cells reaches its halfway point.

pIC50: −log10 of the molar value.

Tested on in one series: not listed separately
The experiment in a line: Selectivity index, ratio of CC50 for cytotoxicity against Balb/c mouse peritoneal macrophages to IC50 for antileishmanial activity against Leishmania amazonensis MHOM/BR/77/LTB0016 promastigotes. Format: toxicity. Conditions: read-out: Ratio CC50/IC50. The gist of the method:
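SI calculated as macrophage CC50 divided by promastigote IC50. Both values come from 72 h assays: macrophages in RPMI at 37 °C and promastigotes in Schneider's medium at 26 °C with resazurin read-out.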
In the case of `CC1(Cc2ccccc2)CC(S(=O)(=O)c2ccc(F)cc2)=C(c2ccc(/C(N)=N/O)cc2)O1` (stereo not drawn), the selectivity ratio stood at 18.9.

In the case of `CCC1(CC)CC(S(=O)(=O)c2ccc(F)cc2)=C(c2ccc(/C(N)=N/O)cc2)O1`, the selectivity ratio stood at 3.

Consider `CC1(Cc2ccc([N+](=O)[O-])cc2)CC(S(=O)(=O)c2ccc(F)cc2)=C(c2ccc(/C(N)=N/O)cc2)O1` (stereo not drawn), for which the selectivity ratio was determined as 5.8.

Consider `Cc1ccccc1CC1(C)CC(S(=O)(=O)c2ccc(F)cc2)=C(c2ccc(/C(N)=N/O)cc2)O1` (stereo not drawn), for which the selectivity ratio amounted to 37.

As for `Cc1cccc(CC2(C)CC(S(=O)(=O)c3ccc(F)cc3)=C(c3ccc(/C(N)=N/O)cc3)O2)c1` (stereo not drawn), the selectivity ratio amounted to 19.9.

For the molecule `CC1(Cc2ccccc2Br)CC(S(=O)(=O)c2ccc(F)cc2)=C(c2ccc(/C(N)=N/O)cc2)O1` (stereo not drawn), the selectivity ratio turned out to be 12.

As for `CC1(Cc2ccccc2C(F)(F)F)CC(S(=O)(=O)c2ccc(F)cc2)=C(c2ccc(/C(N)=N/O)cc2)O1` (stereo not drawn), the selectivity ratio was found to be 21.9.

As for `N/C(=N\O)c1ccc(C2=C(S(=O)(=O)c3ccc(F)cc3)CC3(CCCCC3)O2)cc1`, the selectivity ratio was 1.9.

As to `CC1(Cc2cccc([N+](=O)[O-])c2)CC(S(=O)(=O)c2ccc(F)cc2)=C(c2ccc(/C(N)=N/O)cc2)O1` (stereo not drawn), the selectivity ratio was 7.5.

`CC1(Cc2ccc(C(F)(F)F)cc2)CC(S(=O)(=O)c2ccc(F)cc2)=C(c2ccc(/C(N)=N/O)cc2)O1` (stereo not drawn): the selectivity ratio was determined as 12.6.

For the molecule `CC1(Cc2cc(C(F)(F)F)cc(C(F)(F)F)c2)CC(S(=O)(=O)c2ccc(F)cc2)=C(c2ccc(/C(N)=N/O)cc2)O1` (stereo not drawn), the selectivity ratio was 8.

For `COc1ccc(CC2(C)CC(S(=O)(=O)c3ccc(F)cc3)=C(c3ccc(/C(N)=N/O)cc3)O2)cc1` (stereo not drawn), the selectivity ratio was above 4.2.

In the next series the test system is Leishmania amazonensis. The experiment in a line: Antileishmanial activity against Leishmania amazonensis MHOM/BR/77/LTB0016 amastigotes infected in Balb/c mouse peritoneal macrophages after 72 hrs by hematological dye based light microscopic method. The series is classed as functional, organism-based. Conditions: MHOM/BR/77/LTB0016, 72 h. The gist of the method:
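Resident BALB/c peritoneal macrophages plated at 1×10^6/mL in RPMI, 1 h at 37 °C in 5% CO2, non-adherent cells washed off. Infected with stationary-phase promastigotes at 3:1 parasite/macrophage for 4 h, free parasites washed off, compounds added for 72 h. Slides stained with hematological dye, infected cells and amastigotes counted in at least 100 macrophages per sample. IC50 by nonlinear regression. Three independent experiments.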
Consider `CC1(Cc2ccccc2)CC(S(=O)(=O)c2ccc(F)cc2)=C(c2ccc(/C(N)=N/O)cc2)O1` (stereo not drawn), for which the negative-log IC50 (pIC50) was 5.10.

For `Cc1ccccc1CC1(C)CC(S(=O)(=O)c2ccc(F)cc2)=C(c2ccc(/C(N)=N/O)cc2)O1` (stereo not drawn), the pIC50 was 5.14.

`Cc1cccc(CC2(C)CC(S(=O)(=O)c3ccc(F)cc3)=C(c3ccc(/C(N)=N/O)cc3)O2)c1` (stereo not drawn): the pIC50 is 5.17.

With `CC1(Cc2ccccc2Br)CC(S(=O)(=O)c2ccc(F)cc2)=C(c2ccc(/C(N)=N/O)cc2)O1` (stereo not drawn), the pIC50 was 5.03.

Consider `CC1(Cc2ccccc2C(F)(F)F)CC(S(=O)(=O)c2ccc(F)cc2)=C(c2ccc(/C(N)=N/O)cc2)O1` (stereo not drawn), for which the pIC50 is 4.99.

Molecule `CC1(Cc2ccc(C(F)(F)F)cc2)CC(S(=O)(=O)c2ccc(F)cc2)=C(c2ccc(/C(N)=N/O)cc2)O1` (stereo not drawn) showed a pIC50 below 4.70.

Tested on in a further series: not listed separately
The experiment in a line: Solubility of the compound in RPMI 1640 medium. Format: physicochemical.
Settings: not given
Turning to `COc1ccc(CC2(C)CC(S(=O)(=O)c3ccc(F)cc3)=C(c3ccc(/C(N)=N/O)cc3)O2)cc1` (stereo not drawn), the solubility result was “Insoluble”.

The next series relates to Leishmania amazonensis. The experiment in a line: Antileishmanial activity against Leishmania amazonensis MHOM/BR/77/LTB0016 promastigotes after 72 hrs by resazurin dye based assay. The series is classed as functional, organism-based. Conditions: MHOM/BR/77/LTB0016, 72 h. The gist of the method:
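Promastigotes grown in Schneider's insect medium with 10% HIFCS, started at 1.0×10^6 cells/mL with or without a range of compound concentrations, 26 °C for 72 h. Viability read by resazurin. IC50 by logarithmic regression. Three independent experiments in triplicate, mean ± SD.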
In general terms: The colour change of resazurin is a common sign of viable cells or microbes.
Turning to `CC1(Cc2ccccc2)CC(S(=O)(=O)c2ccc(F)cc2)=C(c2ccc(/C(N)=N/O)cc2)O1` (stereo not drawn), the pIC50 is 5.27.

The molecule `CCC1(CC)CC(S(=O)(=O)c2ccc(F)cc2)=C(c2ccc(/C(N)=N/O)cc2)O1` gave a negative logarithm of the IC50 (pIC50) of 4.52.

On to `CC1(Cc2ccc([N+](=O)[O-])cc2)CC(S(=O)(=O)c2ccc(F)cc2)=C(c2ccc(/C(N)=N/O)cc2)O1` (stereo not drawn), for which the pIC50 was 4.78.

With `Cc1ccccc1CC1(C)CC(S(=O)(=O)c2ccc(F)cc2)=C(c2ccc(/C(N)=N/O)cc2)O1` (stereo not drawn), the pIC50 is 5.68.

`Cc1cccc(CC2(C)CC(S(=O)(=O)c3ccc(F)cc3)=C(c3ccc(/C(N)=N/O)cc3)O2)c1` (stereo not drawn) gave a pIC50 of 5.25.

Regarding `CC1(Cc2ccccc2Br)CC(S(=O)(=O)c2ccc(F)cc2)=C(c2ccc(/C(N)=N/O)cc2)O1` (stereo not drawn), the negative-log IC50 (pIC50) was 5.04.

In turn, `CC1(Cc2ccccc2C(F)(F)F)CC(S(=O)(=O)c2ccc(F)cc2)=C(c2ccc(/C(N)=N/O)cc2)O1` (stereo not drawn) had a pIC50 of 5.32. Against the preceding molecule, the pIC50 is 0.28 log units higher.

For the molecule `N/C(=N\O)c1ccc(C2=C(S(=O)(=O)c3ccc(F)cc3)CC3(CCCCC3)O2)cc1`, the pIC50 was 4.31. Compared with the last molecule, the pIC50 is 1.01 log units lower.

On to `CC1(Cc2cccc([N+](=O)[O-])c2)CC(S(=O)(=O)c2ccc(F)cc2)=C(c2ccc(/C(N)=N/O)cc2)O1` (stereo not drawn), for which the pIC50 was 4.94.

Turning to `CC1(Cc2ccc(C(F)(F)F)cc2)CC(S(=O)(=O)c2ccc(F)cc2)=C(c2ccc(/C(N)=N/O)cc2)O1` (stereo not drawn), the pIC50 was 5.09.

Take `CC1(Cc2cc(C(F)(F)F)cc(C(F)(F)F)c2)CC(S(=O)(=O)c2ccc(F)cc2)=C(c2ccc(/C(N)=N/O)cc2)O1` (stereo not drawn): the pIC50 was 5.27. This pIC50 and that of the molecule before are within 0.2 log units of each other.

Molecule `COc1ccc(CC2(C)CC(S(=O)(=O)c3ccc(F)cc3)=C(c3ccc(/C(N)=N/O)cc3)O2)cc1` (stereo not drawn) showed a pIC50 of 4.62.

Tested on in the next series: not listed separately
The experiment in a line: Cytotoxicity against Balb/c mouse peritoneal macrophages assessed as reduction in cell viability after 72 hrs by resazurin assay. Format: cell-based, Peritoneal macrophage.
Settings: not given
A digest of the protocol:
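Peritoneal cells collected by lavage in RPMI 1640 with 10% HIFCS, 2 mM L-glutamine, 1 mM pyruvate, streptomycin and penicillin. Adjusted to 1.0×10^6 cells/mL, plated in triplicate, 1 h at 37 °C in 5% CO2, non-adherent cells washed off. […] Three independent experiments, mean ± SD.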
In the case of `CC1(Cc2ccccc2)CC(S(=O)(=O)c2ccc(F)cc2)=C(c2ccc(/C(N)=N/O)cc2)O1` (stereo not drawn), the CC50 at 72 h was 102 µM.

Turning to `CCC1(CC)CC(S(=O)(=O)c2ccc(F)cc2)=C(c2ccc(/C(N)=N/O)cc2)O1`, the CC50 at 72 h worked out at 91.4 µM.

Turning to `CC1(Cc2ccc([N+](=O)[O-])cc2)CC(S(=O)(=O)c2ccc(F)cc2)=C(c2ccc(/C(N)=N/O)cc2)O1` (stereo not drawn), the CC50 at 72 h was determined as 97.4 µM.

With `Cc1ccccc1CC1(C)CC(S(=O)(=O)c2ccc(F)cc2)=C(c2ccc(/C(N)=N/O)cc2)O1` (stereo not drawn), the CC50 at 72 h was 77.6 µM.

As for `Cc1cccc(CC2(C)CC(S(=O)(=O)c3ccc(F)cc3)=C(c3ccc(/C(N)=N/O)cc3)O2)c1` (stereo not drawn), the CC50 at 72 h turned out to be 112 µM.

On to `CC1(Cc2ccccc2Br)CC(S(=O)(=O)c2ccc(F)cc2)=C(c2ccc(/C(N)=N/O)cc2)O1` (stereo not drawn), for which the CC50 at 72 h is 109 µM.

As to `CC1(Cc2ccccc2C(F)(F)F)CC(S(=O)(=O)c2ccc(F)cc2)=C(c2ccc(/C(N)=N/O)cc2)O1` (stereo not drawn), the CC50 at 72 h stood at 105 µM.

`N/C(=N\O)c1ccc(C2=C(S(=O)(=O)c3ccc(F)cc3)CC3(CCCCC3)O2)cc1`: the CC50 at 72 h worked out at 92.9 µM.

On to `CC1(Cc2cccc([N+](=O)[O-])c2)CC(S(=O)(=O)c2ccc(F)cc2)=C(c2ccc(/C(N)=N/O)cc2)O1` (stereo not drawn), for which the CC50 at 72 h came out at 86.6 µM.

Take `CC1(Cc2ccc(C(F)(F)F)cc2)CC(S(=O)(=O)c2ccc(F)cc2)=C(c2ccc(/C(N)=N/O)cc2)O1` (stereo not drawn): the CC50 at 72 h stood at 103 µM.

Take `CC1(Cc2cc(C(F)(F)F)cc(C(F)(F)F)c2)CC(S(=O)(=O)c2ccc(F)cc2)=C(c2ccc(/C(N)=N/O)cc2)O1` (stereo not drawn): the CC50 at 72 h was 43.1 µM.

For the molecule `COc1ccc(CC2(C)CC(S(=O)(=O)c3ccc(F)cc3)=C(c3ccc(/C(N)=N/O)cc3)O2)cc1` (stereo not drawn), the CC50 at 72 h is above 100 µM.
